# From PubChem BioAssay
# The list is not random: actives were taken first. Their share in the collection is about 3.7%.
# NS3 helicase inh: inhibitors of Hepatitis C virus NS3 helicase; NS3 helicase DNA unwinding, Cy5 molecular beacon fluorescence; inhibition, % at 10.9 µM; actives 0.56% (n = 290,000);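 active = inhibition above the mean of all tested compounds plus 3 SD, set per campaign, cut at about 35% in these data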;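 also: 0% = DMSO wells and 100% = thioflavine S control wells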
#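 System: HCV NS3 helicase fragment; control set: DMSO and thioflavine S; technique: Cy5 fluorescence at 0 and 60 min, beacon hairpin quenching; reagent: beacon DNA duplex substrate plus ATP; replicates: singlicate; schedule: 1 h reaction at 25 °C, ATP-initiated; medium: MOPS buffer pH 6.5 with MgCl2, DTT, Tween20, BSA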
# TAAR1 agonist: agonists of human TAAR1. actives 0.99% (n = 360,000). AID 624467. activation, % at 3 µM. CHO RD-HGA16 TAAR1, Fluo-8 calcium fluorescence; vehicle wells 0%, saturating PEA agonist 100%. Q96RJ0;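 active = activation above the mean activation of all test compounds in the run plus 3 SD, cut at about 38% in these data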
# Target sequence (Q96RJ0 whole entry, looked up): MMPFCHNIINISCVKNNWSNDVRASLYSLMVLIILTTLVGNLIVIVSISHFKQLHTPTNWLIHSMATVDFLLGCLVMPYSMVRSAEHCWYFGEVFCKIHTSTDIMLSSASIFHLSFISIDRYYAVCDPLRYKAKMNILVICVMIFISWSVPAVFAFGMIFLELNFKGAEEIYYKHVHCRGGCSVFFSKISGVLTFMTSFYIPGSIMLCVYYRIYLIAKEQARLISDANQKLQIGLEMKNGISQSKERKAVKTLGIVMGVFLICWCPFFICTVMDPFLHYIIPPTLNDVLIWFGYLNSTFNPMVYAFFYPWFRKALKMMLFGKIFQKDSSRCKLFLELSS
#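 Signal – calcium-sensitive Fluo-8 signal, excitation 470-495, emission 515-575 nm · System – RD-HGA16 (CHO) cells co-expressing Gα16 and hTAAR1 · Incubation – 17-24 h seeding, 75 min 37 °C dye, 30 min RT · Compound dosing – 3 µM single concentration · Repeats – no replicates (n 1)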
# core dimer inh: HCV core protein dimerization inhibition; actives 0.33% (n = 300,000); TR-FRET GST/Flag-core106 dimerization, 1536-well; inhibition, % at 5 µM; AID 1899;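 active = inhibition above the mean of all tested compounds plus 3 SD, set per screening campaign, cut at about 45% in these data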
#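 Assay system: tagged HCV core106 pair (GST and Flag); medium: KF-containing HEPES buffer, pH 7.45, DTT, CHAPS, BSA; also added: Eu donor and XL665 acceptor anti-tag antibodies; dosing: 5 µM single dose; timing: compound-protein-antibody incubation 4 h at 22.5 °C; signal: TR-FRET 671 and 617 nm emission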
# TAAR1 antagonist: human TAAR1 antagonism. inhibition, % at 3 µM. actives 1.5% (n = 360,000). CHO RD-HGA16 TAAR1, Fluo-8 calcium fluorescence, antagonist;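 active = inhibition above a per-plate cutoff, the mean inhibition of test compounds on that plate plus 3 SD, cut at about 49% in these data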;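 also: 0% = DMSO plus EC80 beta-PEA response and 100% = DMSO alone without agonist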
#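 Test system: RD-HGA16 CHO cells with stable hTAAR1 and Gα16 / Probe or stimulus: EC80 β-phenethylamine stimulus / Times: seeding 17-24 h prior, 75-min 37 °C, 30-min RT dye loading / Detection: Fluo-8 calcium-sensitive fluorescence / Read-out basis: % inhibition scaled between DMSO and EC80 PEA controls / Repeats: singlicate, one well per test compound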
# rCAG RNA binder: r(CAG) repeat RNA binding; TO-PRO-1 dye displacement fluorescence; inhibition, % at 3 µM; actives 1.3% (n = 370,000);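 active = inhibition above the plate cutoff, the mean of all test compounds on that plate plus 3 SD, cut at about 35% in these data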;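 also: 0% = DMSO alone and 100% = 100 µM mitoxantrone as full dye displacement; higher means more dye released from RNA so lower well fluorescence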
# NS3 hel confirm: confirmation of Hepatitis C virus NS3 helicase inhibitors | shares compounds with NS3 helicase inh | NS3 helicase DNA unwinding, Cy5 molecular beacon fluorescence | inhibition, % at 10.9 µM | actives 31% (n = 1,600);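 active = inhibition above the mean of all tested compounds plus 3 SD, cutoff set per campaign, cut at about 36% in these data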
# DNA FID counter: counter-screen for HCV NS3 helicase inhibitors: DNA intercalator displacement. inhibition, % at 7.9 µM. shares compounds with NS3 helicase inh. AID 1945. DNA fluorescent intercalator displacement, fluorescence. actives 4% (n = 1,600); in the data active = inhibition above about 37%;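 also: 0% = vehicle and 100% = reference compound; higher means more displacement of ethidium bromide from the DNA hairpin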
# TAAR1 ag confirm: confirmation of human TAAR1 agonists; shares compounds with TAAR1 agonist; actives 82% (n = 2,400); CHO RD-HGA16 TAAR1, Fluo-8 calcium fluorescence; scaled: DMSO 0%, maximal phenethylamine 100%; activation, % at 3 µM;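 active = activation above a cutoff set at the run's mean compound activation plus 3 SD, cut at about 39% in these data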
# Ga16 ag counter: nonselective agonist in parental cells, TAAR1 agonist counter-screen; shares compounds with TAAR1 agonist; CHO-Ga16 parental, Fluo-8 calcium fluorescence; normalized to maximal ATP response, DMSO zero; actives 50% (n = 2,400); activation, % at 3 µM;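 active = activation above the run cutoff, the mean activation over all tested wells plus 3 SD, cut at about 12% in these data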;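 also: 0% = DMSO wells and 100% = maximal ATP response on the peak over basal ratio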
# TAAR1 desens: counter-screen for human TAAR1 agonists: agonists that desensitize TAAR1 | actives 46% (n = 2,400) | shares compounds with TAAR1 agonist | AID 651951 | inhibition, % at 3 µM | CHO RD-HGA16 hTAAR1, Fluo-8 calcium, beta-PEA response inhibition;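 active = inhibition above the run cutoff, the mean inhibition of all test compounds plus 3 SD, cut at about 49% in these data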;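 also: beta-PEA stimulus applied at its EC80; loss of beta-PEA calcium signal after compound pretreatment read as receptor desensitization; 0% = DMSO with beta-PEA at EC80 and 100% = DMSO alone without agonist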
# Ga16 nonsel ant: counter-screen for TAAR1 agonists: nonselective Ga16 antagonists; shares compounds with TAAR1 agonist; CHO-Ga16 ATP-induced calcium, Fluo-8 fluorescence; inhibition, % at 3 µM; actives 39% (n = 2,400);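 active = inhibition above the plate's mean compound inhibition plus 3 SD, computed per plate, cut at about 22% in these data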;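 also: 0% = EC80 ATP with DMSO and 100% = DMSO wells without ATP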
# rCAG binder conf: r(CAG) RNA repeat binding, confirmation; shares compounds with rCAG RNA binder; TO-PRO-1 dye displacement fluorescence; inhibition, % at 3 µM; actives 70% (n = 4,300); AID 652065;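 active = inhibition above a per-plate cutoff, the mean inhibition of sample wells plus 3 SD, cut at about 35% in these data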;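 also: loss of TO-PRO-1 fluorescence as compound displaces dye from 1x1 AA loop RNA; 0% = DMSO only wells and 100% = 100 µM mitoxantrone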
# dCAG dye counter: DNA CAG dye complex inhibition counter-screen; shares compounds with rCAG RNA binder; d(CAG) DNA oligo TO-PRO-1 dye displacement, fluorescence; actives 94% (n = 4,300); inhibition, % at 3 µM;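 active = inhibition above its plate's cutoff, the mean test-well inhibition plus 3 SD, cut at about 4.8% in these data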;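 also: 0% = DNA dye mix with DMSO and 100% = 100 µM mitoxantrone; hits displace the dye from DNA and so lower well fluorescence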
# DNA CAG DR: counter-screen for rCAG binders: inhibitors of DNA CAG TO-PRO-1 complex; shares compounds with rCAG RNA binder; DNA CAG/GTC duplex TO-PRO-1 dye displacement fluorescence; IC50, µM; actives 20% (n = 250); AID 686960; in the data active = IC50 below about 10 µM
# Numbers without * were called inactive; / = no result given.
SMILES,NS3 helicase inh,TAAR1 agonist,core dimer inh,TAAR1 antagonist,rCAG RNA binder,NS3 hel confirm,DNA FID counter,rCAG binder conf,dCAG dye counter,others
C=CCN=c1scc(-c2ccco2)n1/N=C/c1ccc(O)c(O)c1O,40.1*,6.2,5.7,-12.7,44.2*,-2.5,14.3,59.5*,29.0*,
O=C(COC(=O)c1cc(-c2ccco2)nc2ccccc12)NCc1ccc2c(c1)OCO2,41.4*,-1.6,36.4,-21.1,37.5*,85.7*,54.1*,15.4,8.0*,
CCOC(=O)c1c(-c2ccccc2)csc1N1C(=O)Nc2ccccc2N1O,47.4*,3.7,8.5,-12.7,49.8*,71.7*,-11.9,38.1*,8.8*,
CN(CCO)c1ccc2c(c1)Oc1ccccc1CN(Cc1cn(Cc3ccccc3C(F)(F)F)nn1)S2(=O)=O,/,/,/,/,5.7,/,/,/,/,
S=c1[nH]nc(-c2ccco2)n1/N=C/c1cccc(Cl)c1Cl,44.4*,-2.1,3.6,-14.8,57.0*,9.2,-3.2,48.1*,14.7*,
Cc1ccc(OCC(=O)N/N=C\c2ccc(-c3cccc(C(=O)O)c3)o2)c(C)c1,42.7*,-0.9,0.3,-19.4,45.6*,91.4*,-13.2,41.6*,11.0*,
CCN(CC)c1ccc(S(=O)(=O)Nc2cc(Cl)ccc2Cl)cc1NC(=S)NC(=O)C1CCCC1,58.4*,-1.0,34.5,24.3,64.8*,23.3,-8.9,70.9*,34.6*,
Cc1ccc(C(=O)NC2CCCCN(Cc3ccccc3C)C2=O)cc1 (configuration not stated),/,/,/,/,-0.6,/,/,/,/,
CCc1nnc(NS(=O)(=O)c2ccc(NC(=S)NC(=O)c3ccc(OC)cc3)cc2)s1,37.3*,2.9,19.4,7.5,70.5*,52.2*,10.4,66.6*,33.4*,
COC(=O)[C@]12C[C@H](CC(=O)NCc3cccc(C(F)(F)F)c3)C(=O)N(Cc3cccc4ccccc34)C1=C[C@H](C(C)C)O[C@@H]2C1CC1,/,/,/,/,4.3,/,/,/,/,
CCOC(=O)c1c(N)sc(=S)c2c1CCC2,57.6*,4.3,45.2,7.6,35.5*,28.2,3.6,53.7*,23.5*,DNA CAG DR=>29.9
Cc1cc(C)c2cc(C#N)c(N3CCCN(S(=O)(=O)c4ccccc4)CC3)nc2c1,-5.0,/,12.4,/,/,/,/,/,/,
Cc1cccc(OCC(=O)Nc2cc(NC(=O)COc3cccc(C)c3)cc(C(=O)O)c2)c1,40.9*,3.0,-1.0,-2.6,62.6*,63.3*,-23.4,61.4*,22.3*,
Cc1ccc(Cl)cc1N1CCN(C(=O)Cc2cn(C)c3ccccc23)CC1,-6.6,2.0,7.1,36.1,-6.0,/,/,/,/,
CCc1nnc(NC(=O)c2cc(-c3ccco3)nc3ccccc23)s1,37.6*,-0.7,73.3*,-24.8,36.3*,-9.5,-6.8,23.1,16.2*,
CC(C)(C)C(=O)N1CCN(c2ccc([N+](=O)[O-])cc2Cl)CC1,-6.6,9.5,3.5,30.5,-7.0,/,/,/,/,
COC(=O)[C@]12C[C@H](CC(=O)NCCCN3CCCC3=O)C(=O)N(CCC3=CCCCC3)C1=C[C@H](C1CCCC1)O[C@@H]2C,/,/,/,/,1.9,/,/,/,/,
CC(C)(C)C(=O)Nc1ccccc1C(=O)Nc1cccnc1,1.2,-0.7,1.5,-18.3,-0.4,/,/,/,/,
COC(=O)[C@]12C[C@H](CC(=O)N3CCC(c4ccccc4)CC3)C(=O)N(CCc3ccc(OC)c(OC)c3)C1=C[C@H](C1CCCC1)O[C@@H]2C,/,/,/,/,7.0,/,/,/,/,
Cc1ccc(NC(=O)OC[C@@H]2CSCCS(=O)(=O)N2)cc1,/,1.5,/,-0.6,-0.5,/,/,/,/,
O=C(O)c1ccc2nc(-c3ccco3)c(-c3ccco3)nc2c1,45.3*,7.2,/,3.9,41.8*,66.8*,9.6,46.8*,11.6*,
COC(=O)C1CN(CC(C)C)CCS(=O)(=O)N1Cc1ccc(C(F)(F)F)cc1 (configuration not stated),/,/,/,/,-2.5,/,/,/,/,
CN=c1scc(-c2cccs2)n1/N=C/c1ccc(O)c(O)c1O,54.4*,45.0*,7.0,14.2,60.7*,-8.4,12.6,54.4*,25.3*,TAAR1 ag confirm=56.4*;Ga16 ag counter=21.3*;TAAR1 desens=45.5;Ga16 nonsel ant=18.0
O=C1NN(c2ccc(Cl)cc2)C(=O)/C1=C\c1ccc(-c2cccc(C(=O)O)c2)o1,46.4*,-0.3,/,3.6,96.6*,65.8*,14.8,66.0*,27.6*,
CCOC(=O)c1c(C)[nH]c(C(=O)COC(=O)/C=C/c2ccc(OC(F)F)cc2)c1C,12.6,0.1,4.8,-3.1,1.3,/,/,/,/,
O=[N+]([O-])c1c(Nc2ccccc2O)cc(Cl)c2nonc12,37.6*,-4.3,/,25.0,41.0*,-22.9,17.2,19.9,9.7*,
O=C1/C(=C\c2ccc3c(c2)OCO3)CCC/C1=C/c1ccc2c(c1)OCO2,5.1,5.7,12.6,1.5,6.0,/,/,/,/,
O=C(O)/C(CC(=O)c1ccc(Cl)cc1)=N/Nc1ccc([N+](=O)[O-])cc1[N+](=O)[O-],37.6*,0.1,18.1,1.2,91.7*,52.4*,55.5*,89.5*,66.1*,
COc1ccc(C2=NN(c3nc4ccccc4s3)C(=O)/C2=C\N(C)C)cc1,46.6*,4.2,0.0,1.0,45.5*,18.1,-4.6,38.3*,12.7*,
CCOc1cccc(-c2nnc(SCC(=O)Nc3ccc4c(c3)OCO4)n2N)c1,/,/,/,/,2.5,/,/,/,/,
